Source: ChEMBL document CHEMBL4011623, “Development of 1-((1,4-trans)-4-Aryloxycyclohexyl)-3-arylurea Activators of Heme-Regulated Inhibitor as Selective Activators of the Eukaryotic Initiation Factor 2 Alpha (eIF2α) Phosphorylation Arm of the Integrated Endoplasmic Reticulum Stress Response” (J Med Chem, 2017)

Experiments:
[1] = target: Eukaryotic translation initiation factor 2-alpha kinase 1 (Mus musculus) (UniProt Q9Z2R9); test: Activation of HRI in mouse KLN cells transfected with 5'UTR of ATF-4 mRNA fused firefly luciferase mRNA and 5'UTR lacking uORF fused renila luciferase mRNA assessed as increase in eIF2alpha phosphorylation by measuring ratio of firefly luciferase to renila luciferase at 5 uM after 16 hrs; assay type: cell-based
Chain of Eukaryotic translation initiation factor 2-alpha kinase 1 (Mus musculus) (Q9Z2R9 whole entry, the tested form may be a part): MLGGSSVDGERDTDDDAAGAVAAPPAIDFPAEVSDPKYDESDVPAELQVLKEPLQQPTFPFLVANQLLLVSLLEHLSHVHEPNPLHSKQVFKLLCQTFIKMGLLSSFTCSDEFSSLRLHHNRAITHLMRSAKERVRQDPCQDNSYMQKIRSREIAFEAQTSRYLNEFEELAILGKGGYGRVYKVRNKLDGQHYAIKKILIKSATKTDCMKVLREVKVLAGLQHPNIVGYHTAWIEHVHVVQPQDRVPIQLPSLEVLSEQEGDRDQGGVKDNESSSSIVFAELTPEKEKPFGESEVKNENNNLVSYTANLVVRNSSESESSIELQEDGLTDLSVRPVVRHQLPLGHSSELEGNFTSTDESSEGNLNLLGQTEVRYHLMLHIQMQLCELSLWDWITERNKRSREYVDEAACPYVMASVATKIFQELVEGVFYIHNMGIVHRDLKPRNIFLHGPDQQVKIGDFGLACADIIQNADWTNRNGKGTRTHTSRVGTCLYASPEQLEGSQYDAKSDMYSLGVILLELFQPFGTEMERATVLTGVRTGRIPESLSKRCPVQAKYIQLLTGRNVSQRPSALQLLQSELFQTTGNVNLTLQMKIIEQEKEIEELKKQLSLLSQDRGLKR

[2] = target: Eukaryotic translation initiation factor 2-alpha kinase 1 (Mus musculus) (UniProt Q9Z2R9); test: Activation of HRI in mouse KLN cells transfected with 5'UTR of ATF-4 mRNA fused firefly luciferase mRNA and 5'UTR lacking uORF fused renila luciferase mRNA assessed as increase in eIF2alpha phosphorylation by measuring ratio of firefly luciferase to renila luciferase after 16 hrs; assay type: cell-based
[3] = Antiproliferative activity against human CRL2813 cells after 5 days by sulforhodamine B assay; assay type: functional, cell-based; conditions: CRL2813, 120 h
How it was run: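 CRL-2813 melanoma cells grown 5 days with 0.5–20 μM compound, then fixed in cold 10% TCA and stained with sulforhodamine B. Bound dye measured. Growth % = 100×(T−T0)/(C−T0), with T0 at time zero. IC50 is the concentration giving 50% growth inhibition.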

[4] = target: Eukaryotic translation initiation factor 2-alpha kinase 1 (Mus musculus) (UniProt Q9Z2R9); test: Activation of HRI in mouse KLN cells transfected with 5'UTR of ATF-4 mRNA fused firefly luciferase mRNA and 5'UTR lacking uORF fused renila luciferase mRNA assessed as increase in eIF2alpha phosphorylation by measuring ratio of firefly luciferase to renila luciferase at 1.25 uM after 16 hrs; assay type: cell-based

| SMILES | Ratio [1] | Activity [2] | Ratio [4] | IC50 [3] |
| --- | --- | --- | --- | --- |
| O=C(Nc1ccc(Oc2ccc(C(F)(F)F)cc2)cc1)Nc1cccc(C(F)(F)F)c1 | 8.99 | Dose-dependent effect | 3.31 | 440 nM |
| O=C(Nc1cccc(C(F)(F)F)c1)N[C@H]1CC[C@H](Oc2ccc(OC(F)(F)F)cc2)CC1 | 10.1 |  | 3.37 | 820 nM |
| N#Cc1cccc(NC(=O)N[C@H]2CC[C@H](Oc3ccc(C(F)(F)F)cc3)CC2)c1 | 7 | Dose-dependent effect | 0.96 | 940 nM |
| N#Cc1ccc(O[C@H]2CC[C@H](NC(=O)Nc3cccc(C#N)c3)CC2)cc1 | 1.15 | Dose-dependent effect | 1.01 | 8200 nM |
| N#Cc1ccc(NC(=O)N[C@H]2CC[C@H](Oc3ccc(C#N)cc3)CC2)cc1 | 1.38 | Dose-dependent effect | 1.03 | 9030 nM |
| O=C(Nc1cccc(OC(F)(F)F)c1)N[C@H]1CC[C@H](Oc2ccc(OC(F)(F)F)cc2)CC1 | 10.7 | Dose-dependent effect | 2.87 | 1450 nM |
| N#Cc1ccc(O[C@H]2CC[C@H](NC(=O)Nc3cccc(C(F)(F)F)c3)CC2)cc1 | 3.23 | Dose-dependent effect | 0.92 | 6060 nM |
| O=C(Nc1ccc(Oc2ccc(C(F)(F)F)cc2)cc1)Nc1cccc(OC(F)(F)F)c1 | 6.73 | Dose-dependent effect | 2.37 | 500 nM |
| N#Cc1cc(C#N)cc(NC(=O)N[C@H]2CC[C@H](Oc3ccc(C(F)(F)F)cc3)CC2)c1 | 2.36 | Dose-dependent effect | 1.51 | 3680 nM |

Now from value to compound, other results behind:

| Ratio [1] | Activity [2] | Ratio [4] | SMILES | IC50 [3] |
| --- | --- | --- | --- | --- |
| 1.57 | Dose-dependent effect | 1.04 | NC(=O)c1cc(O[C@H]2CC[C@H](NC(=O)Nc3cccc(OC(F)(F)F)c3)CC2)ccc1C(F)(F)F | 3660 nM |
| 4.31 | Dose-dependent effect | 0.85 | CC(=O)Nc1cc(C(F)(F)F)ccc1O[C@H]1CC[C@H](NC(=O)Nc2cccc(OC(F)(F)F)c2)CC1 | 1500 nM |
| 1.49 | Dose-dependent effect | 0.91 | NC(=O)c1cc(C(F)(F)F)ccc1O[C@H]1CC[C@H](NC(=O)Nc2cccc(C(F)(F)F)c2)CC1 | 2760 nM |
| 1.12 | Dose-dependent effect | 0.79 | NC(=O)c1cc(O[C@H]2CC[C@H](NC(=O)Nc3cccc(C(F)(F)F)c3)CC2)ccc1C(F)(F)F | 3360 nM |
| 3.28 | Dose-dependent effect | 0.96 | O=C(Nc1cccc(C(F)(F)F)c1)N[C@H]1CC[C@H](Oc2ccc(C(F)(F)F)cc2[N+](=O)[O-])CC1 | 5510 nM |
| 6.3 | Dose-dependent effect | 1.01 | N#Cc1cc(C(F)(F)F)ccc1O[C@H]1CC[C@H](NC(=O)Nc2cccc(C(F)(F)F)c2)CC1 | 1470 nM |
| 5.13 | Dose-dependent effect | 0.88 | NC(=O)c1cc(C(F)(F)F)ccc1O[C@H]1CC[C@H](NC(=O)Nc2cccc(OC(F)(F)F)c2)CC1 | 1530 nM |
| 6.11 | Dose-dependent effect | 1.02 | O=C(Nc1cccc(C(F)(F)F)c1)N[C@H]1CC[C@H](Oc2ccc(C(F)(F)F)cn2)CC1 | 1570 nM |
| 3.9 | Dose-dependent effect | 0.84 | CC(=O)Nc1cc(C(F)(F)F)ccc1O[C@H]1CC[C@H](NC(=O)Nc2cccc(C(F)(F)F)c2)CC1 | 1460 nM |
